Data on six molecules can be found in ChEMBL document CHEMBL2163218, “Design, synthesis, and biological and structural evaluations of novel HIV-1 protease inhibitors to combat drug resistance” (J Med Chem, 2012).

Assay [1] deals with Human immunodeficiency virus 1. Nature of the assay: Antiviral activity against multidrug resistant HIV1 MDR1 containing protease M46I, I54V, V82A and L90M mutant infected in HEK293 cells assessed as reduction in viral replication incubated for 48 hrs by luciferase reporter based assay. It is filed as functional, organism-based. The following applies: Human immunodeficiency virus 1, MDR1, HEK293, 48 h. For orientation: A reporter such as luciferase makes a cellular process visible.

The next assay deals with Protease (Human immunodeficiency virus 1, UniProt Q9YQ12). Nature of the assay: Inhibition of wild type HIV1 protease by FRET assay. In outline: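 Recombinant HIV-1 protease Q7K, desalted into 20 mM sodium acetate pH 5, apparent concentration ~50 nM (UV 280 nm). Inhibitors in DMSO, 12 concentrations, added with protease to buffer pH 4.7 (0.1 M NaOAc, 1 M NaCl, 1 mM EDTA, 1 mM DTT, 2% DMSO, 1 mg/mL BSA). Cleavage started by injecting EDANS/DABCYL peptide substrate. Ki from initial velocities fitted to the Morrison equation.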

Assay [2] has as its system Human immunodeficiency virus 1. Kind of assay: Antiviral activity against multidrug resistant HIV1 MDRC4 infected in HEK293 cells assessed as reduction in viral replication incubated for 48 hrs by luciferase reporter based assay. It is filed as functional, organism-based. The following applies: Human immunodeficiency virus 1, MDRC4, HEK293, 48 h.
The test system of assay [3] is Human immunodeficiency virus 1. Kind of assay: Antiviral activity against wild type HIV1 clade A isolated form HIV1 patient infected in HEK293 cells assessed as reduction in viral replication incubated for 48 hrs by luciferase reporter based assay. The format is functional, organism-based. The following applies: Human immunodeficiency virus 1, clade A, HEK293, 48 h.

The test system of assay [4] is Human immunodeficiency virus 1. Kind of assay: Antiviral activity against wild type HIV1 infected in HEK293 cells assessed as reduction in viral replication incubated for 48 hrs by luciferase reporter based assay. It is filed as functional, organism-based. The following applies: Human immunodeficiency virus 1, HEK293, 48 h.
In assay [5] the test system is Human immunodeficiency virus 1. Nature of the assay: Antiviral activity against wild type HIV1 clade B isolated form HIV1 patient infected in HEK293 cells assessed as reduction in viral replication incubated for 48 hrs by luciferase reporter based assay. The format is functional, organism-based. The following applies: Human immunodeficiency virus 1, clade B, HEK293, 48 h.

Assay [6] relates to Human immunodeficiency virus 1. Nature of the assay: Antiviral activity against wild type HIV1 clade C isolated form HIV1 patient infected in HEK293 cells assessed as reduction in viral replication incubated for 48 hrs by luciferase reporter based assay. The following applies: Human immunodeficiency virus 1, clade C, HEK293, 48 h. It is filed as functional, organism-based.
Assay [7] has as its target Human immunodeficiency virus type 1 protease (Human immunodeficiency virus 1, UniProt Q72874, A71V/I50V). Nature of the assay: Inhibition of HIV1 protease I50V, A71V mutant by FRET assay.
Assay [8] deals with Human immunodeficiency virus type 1 protease (Human immunodeficiency virus 1, UniProt Q72874, A71V/G73S/I84V/L10I/L63P/L90M). Nature of the assay: Inhibition of HIV1 protease L10I, L63P, A71V, G73S, I84V, L90M mutant by FRET assay.
The target of assay [9] is Human immunodeficiency virus type 1 protease (Human immunodeficiency virus 1, UniProt Q72874, G48V/I54V/L10I/L63P/V82A). Nature of the assay: Inhibition of HIV1 protease L10I, G48V, I54V, L63P and V82A mutant by FRET assay.

Protease, sequence (Q9YQ12 whole entry): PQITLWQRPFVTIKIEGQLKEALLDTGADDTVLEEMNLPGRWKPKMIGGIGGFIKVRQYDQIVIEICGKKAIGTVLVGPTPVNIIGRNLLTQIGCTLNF

As to `CCCCCN(C[C@@H](O)[C@H](Cc1ccccc1)NC(=O)OCCN1CCOC1=O)S(=O)(=O)c1ccc(OC)cc1`, the EC50 in assay [1] was found to be 300 nM; in assay [2], 265 nM; in assay [3] it was 126 nM; in [4], 77.1 nM; in [5] it was 52.4 nM; in assay [6], 158 nM. This molecule also displayed an inhibitory constant (Ki) at Protease of 0.008 nM.

In the case of `CCCCCN(C[C@@H](O)[C@H](Cc1ccccc1)NC(=O)O[C@H](C)CC(=O)OC)S(=O)(=O)c1ccc2ncsc2c1`, the Ki in [7] was found to be 120 nM; in assay [8] it was 45.9 nM; at Protease, 11.4 nM; in assay [9] it was 180 nM.

Consider `CCCCCN(C[C@@H](O)[C@H](Cc1ccccc1)NC(=O)OCCN1CCNC1=O)S(=O)(=O)c1ccc2ncsc2c1`, for which the 50% effective concentration (EC50) in assay [1] was 237 nM; in assay [2], 274 nM; in assay [3], 99.7 nM; in assay [4] it was 83.8 nM; in assay [5] it was 53.9 nM; in [6], 130 nM. At Protease, this molecule yielded an inhibition constant Ki of 0.217 nM.

Consider `CCCCCN(C[C@@H](O)[C@H](Cc1ccccc1)NC(=O)OCCN1CCOC1=O)S(=O)(=O)c1ccc2ncsc2c1`, for which the EC50 in assay [1] came to 259 nM; in assay [2], 420 nM; in assay [3] it was 96.3 nM; in assay [4], 73 nM; in assay [5], 41.1 nM; in assay [6], 120 nM. On Protease, this molecule came in with a Ki of 0.017 nM.

On to `CC[C@H](C)CN(C[C@@H](O)[C@H](Cc1ccccc1)NC(=O)OCCN1CCOC1=O)S(=O)(=O)c1ccc2ncsc2c1`, for which the EC50 in assay [1] is 32.2 nM; in [2], 73.6 nM; in assay [3], 21.2 nM; in assay [4], 33.3 nM; in [5], 12 nM; in [6] it was 36.2 nM. The molecule further returned a Ki on Protease of 0.005 nM.

Turning to `CC[C@H](C)CN(C[C@@H](O)[C@H](Cc1ccccc1)NC(=O)OCCNC(=O)C(Cl)Cl)S(=O)(=O)c1ccc(OC)cc1`, the EC50 in assay [1] worked out at 123 nM; in assay [2] it was 159 nM; in assay [3], 51.3 nM; in assay [4], 39.1 nM; in [5], 30.7 nM; in assay [6], 84.6 nM.

In general, EC50 refers to the midpoint of the concentration-response curve. As a reminder, the Ki is the equilibrium dissociation constant of an inhibitor or competing ligand from its target. A higher Ki goes with a looser hold on the target.
